Results reported in ChEMBL document CHEMBL3992538, “Hybrids of thienopyrimidinones and thiouracils as anti-tubercular agents: SAR and docking studies” (Eur J Med Chem, 2017).
Converted amounts (≈) assume the structure as drawn.

Experiments:
[1] = test system: Mycobacterium tuberculosis; experiment: Antitubercular activity against dormant stage of Mycobacterium tuberculosis H37Ra ATCC 25177 infected in human THP1 cells after 12 days by nitrate reductase assay; type: functional; details: H37Ra ATCC 25177, 288 h
How it was run: (§1)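 Ex vivo test of H37Ra in THP-1 cells by nitrate reductase assay, absorbance read at 540 nm. Active stage incubated 8 days and dormant stage 12 days. H37Ra (ATCC 25177) grown in M. pheli medium to OD 1.0 and subcultured once from -70°C stock.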

[2] = test system: Mycobacterium tuberculosis; experiment: Antitubercular activity against active stage of Mycobacterium tuberculosis H37Ra ATCC 25177 infected in human THP1 cells after 8 days by nitrate reductase assay; type: functional; details: H37Ra ATCC 25177, 192 h; how it was run: as §1
[3] = test system: Mycobacterium tuberculosis; experiment: Antitubercular activity against dormant stage of Mycobacterium tuberculosis H37Ra ATCC 25177 after 12 days by XTT reduction menadione assay; type: functional; details: H37Ra ATCC 25177, 288 h
How it was run: (§2)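 M. tuberculosis H37Ra (ATCC 25177), grown to log phase (OD 1.0) in M. pheli medium from -70°C stock, subcultured once before inoculation. Incubation 8 days (active) or 12 days (dormant). XRMA read-out as absorbance at 470 nm.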

[4] = test system: Mycobacterium tuberculosis; experiment: Antitubercular activity against active stage of Mycobacterium tuberculosis H37Ra ATCC 25177 after 8 days by XTT reduction menadione assay; type: functional; details: H37Ra ATCC 25177, 192 h; how it was run: as §2
[5] = Cytotoxicity against human THP1 cells assessed as growth inhibition by MTT assay; type: cell-based; details: THP-1 cells
How it was run: (§3)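 MTT assay in duplicate on THP-1 leukaemia, A549 lung adenocarcinoma, PANC-1 pancreatic adenocarcinoma and HeLa cervical carcinoma cells, all obtained from ECCC.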

[6] = Cytotoxicity against human A549 cells assessed as growth inhibition by MTT assay; type: cell-based; how it was run: as §3
[7] = Cytotoxicity against human PANC1 cells assessed as growth inhibition by MTT assay; type: cell-based; details: PANC-1 cells; how it was run: as §3
[8] = Cytotoxicity against human HeLa cells assessed as growth inhibition by MTT assay; type: cell-based; how it was run: as §3
[9] = Selectivity index, ratio of GI50 for human A549 cells to MIC for dormant stage of Mycobacterium tuberculosis H37Ra ATCC 25177 infected in human THP1 cells; type: toxicity, cell-based; details: read-out: Selectivity Index
How it was run: (§4)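 Selectivity index is the cytotoxic GI50 against the named human cell line divided by the antimycobacterial value. Activity counted as specific when SI >10.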

[10] = Selectivity index, ratio of GI50 for human A549 cells to MIC for dormant stage of Mycobacterium tuberculosis H37Ra ATCC 25177; type: toxicity; details: read-out: Selectivity Index; how it was run: as §4
[11] = Selectivity index, ratio of GI50 for human PANC1 cells to MIC for dormant stage of Mycobacterium tuberculosis H37Ra ATCC 25177 infected in human THP1 cells; type: toxicity, cell-based; details: PANC-1 cells, read-out: Selectivity Index; how it was run: as §4
[12] = Selectivity index, ratio of GI50 for human PANC1 cells to MIC for dormant stage of Mycobacterium tuberculosis H37Ra ATCC 25177; type: toxicity; details: PANC-1 cells, read-out: Selectivity Index; how it was run: as §4
[13] = Selectivity index, ratio of GI50 for human HeLa cells to MIC for dormant stage of Mycobacterium tuberculosis H37Ra ATCC 25177 infected in human THP1 cells; type: toxicity, cell-based; details: read-out: Selectivity Index; how it was run: as §4
[14] = Selectivity index, ratio of GI50 for human HeLa cells to MIC for dormant stage of Mycobacterium tuberculosis H37Ra ATCC 25177; type: toxicity, cell-based; details: read-out: Selectivity Index; how it was run: as §4
[15] = Selectivity index, ratio of GI50 for human A549 cells to MIC for active stage of Mycobacterium tuberculosis H37Ra ATCC 25177 infected in human THP1 cells; type: toxicity, cell-based; details: read-out: Selectivity Index; how it was run: as §4
[16] = Selectivity index, ratio of GI50 for human A549 cells to MIC for active stage of Mycobacterium tuberculosis H37Ra ATCC 25177; type: toxicity; details: read-out: Selectivity Index; how it was run: as §4
[17] = Selectivity index, ratio of GI50 for human PANC1 cells to MIC for active stage of Mycobacterium tuberculosis H37Ra ATCC 25177 infected in human THP1 cells; type: toxicity, cell-based; details: PANC-1 cells, read-out: Selectivity Index; how it was run: as §4
[18] = Selectivity index, ratio of GI50 for human PANC1 cells to MIC for active stage of Mycobacterium tuberculosis H37Ra ATCC 25177; type: toxicity; details: PANC-1 cells, read-out: Selectivity Index; how it was run: as §4
[19] = Selectivity index, ratio of GI50 for human HeLa cells to MIC for active stage of Mycobacterium tuberculosis H37Ra ATCC 25177 infected in human THP1 cells; type: toxicity, cell-based; details: read-out: Selectivity Index; how it was run: as §4
[20] = Selectivity index, ratio of GI50 for human HeLa cells to MIC for active stage of Mycobacterium tuberculosis H37Ra ATCC 25177; type: toxicity, cell-based; details: read-out: Selectivity Index; how it was run: as §4

COc1cc(-c2nc(SCCCn3cnc4sc5c(c4c3=O)CCCC5)n(CCCn3cnc4sc5c(c4c3=O)CCCC5)c(=O)c2C#N)cc(OC)c1OC
MIC [1]: > 30 µg/mL
MIC [2]: > 30 µg/mL
MIC [3]: > 30 µg/mL
MIC [4]: > 30 µg/mL
GI50 [5]: 81.4 µg/mL (≈ 100 µM)
GI50 [6]: 83.1 µg/mL (≈ 102 µM)
GI50 [7]: > 100 µg/mL
GI50 [8]: 89.6 µg/mL (≈ 110 µM)
selectivity ratio [9]: 3
selectivity ratio [10]: < 3
selectivity ratio [11]: > 3
selectivity ratio [12]: > 3
selectivity ratio [13]: < 3
selectivity ratio [14]: 3
selectivity ratio [15]: < 3
selectivity ratio [16]: 3
selectivity ratio [17]: > 3
selectivity ratio [18]: > 3
selectivity ratio [19]: 3
selectivity ratio [20]: 3

COc1cc(-c2nc(SCCCn3cnc4sc5c(c4c3=O)CCCC5)n(Cc3c(F)c(F)c(F)c(F)c3F)c(=O)c2C#N)cc(OC)c1OC
MIC [1]: 26.5 µg/mL (≈ 35.5 µM)
MIC [2]: > 30 µg/mL
MIC [3]: 28.3 µg/mL (≈ 37.9 µM)
MIC [4]: > 30 µg/mL
GI50 [5]: > 100 µg/mL
GI50 [6]: > 100 µg/mL
GI50 [7]: > 100 µg/mL
GI50 [8]: > 100 µg/mL
selectivity ratio [9]: > 4
selectivity ratio [10]: > 4
selectivity ratio [11]: > 4
selectivity ratio [12]: > 4
selectivity ratio [13]: > 4
selectivity ratio [14]: > 4
selectivity ratio [15]: > 3
selectivity ratio [16]: > 3
selectivity ratio [17]: > 3
selectivity ratio [18]: > 3
selectivity ratio [19]: > 3
selectivity ratio [20]: > 3

N#Cc1c(-c2ccc(O)cc2)[nH]c(=S)[nH]c1=O
MIC [1]: > 30 µg/mL
MIC [2]: > 30 µg/mL
MIC [3]: > 30 µg/mL
MIC [4]: > 30 µg/mL
GI50 [5]: 93 µg/mL (≈ 379 µM)
GI50 [6]: 87.4 µg/mL (≈ 356 µM)
GI50 [7]: 89.1 µg/mL (≈ 363 µM)
GI50 [8]: 90.8 µg/mL (≈ 370 µM)
selectivity ratio [9]: 3
selectivity ratio [10]: < 3
selectivity ratio [11]: < 3
selectivity ratio [12]: < 3
selectivity ratio [13]: < 3
selectivity ratio [14]: 3
selectivity ratio [15]: < 3
selectivity ratio [16]: 3
selectivity ratio [17]: 3
selectivity ratio [18]: 3
selectivity ratio [19]: 3
selectivity ratio [20]: 3

COc1cc(-c2nc(SCCCn3cnc4sc5c(c4c3=O)CCCC5)n(Cc3ccccc3)c(=O)c2C#N)cc(OC)c1OC
MIC [1]: > 30 µg/mL
MIC [2]: > 30 µg/mL
MIC [3]: > 30 µg/mL
MIC [4]: > 30 µg/mL
GI50 [5]: > 100 µg/mL
GI50 [6]: > 100 µg/mL
GI50 [7]: 51.9 µg/mL (≈ 79.1 µM)
GI50 [8]: 72.1 µg/mL (≈ 110 µM)
selectivity ratio [9]: > 3
selectivity ratio [10]: > 3
selectivity ratio [11]: 2
selectivity ratio [12]: 2
selectivity ratio [13]: 2
selectivity ratio [14]: 2
selectivity ratio [15]: > 3
selectivity ratio [16]: > 3
selectivity ratio [17]: 2
selectivity ratio [18]: 2
selectivity ratio [19]: 2
selectivity ratio [20]: 2

COc1cc(-c2[nH]c(=S)[nH]c(=O)c2C#N)cc(OC)c1OC
MIC [1]: 11.3 µg/mL (≈ 35.4 µM)
MIC [2]: > 30 µg/mL
MIC [3]: 17.3 µg/mL (≈ 54.2 µM)
MIC [4]: > 30 µg/mL
GI50 [5]: > 100 µg/mL
GI50 [6]: > 100 µg/mL
GI50 [7]: > 100 µg/mL
GI50 [8]: 63.7 µg/mL (≈ 199 µM)
selectivity ratio [9]: > 9
selectivity ratio [10]: > 6
selectivity ratio [11]: > 9
selectivity ratio [12]: > 6
selectivity ratio [13]: 6
selectivity ratio [14]: 4
selectivity ratio [15]: > 3
selectivity ratio [16]: > 3
selectivity ratio [17]: > 3
selectivity ratio [18]: > 3
selectivity ratio [19]: 2
selectivity ratio [20]: 2

COc1cc(-c2nc(SCCCn3cnc4sc5c(c4c3=O)CCCC5)n(S(=O)(=O)c3ccc(C)cc3)c(=O)c2C#N)cc(OC)c1OC
MIC [1]: > 30 µg/mL
MIC [2]: > 30 µg/mL
MIC [3]: > 30 µg/mL
MIC [4]: > 30 µg/mL
GI50 [5]: > 100 µg/mL
GI50 [6]: > 100 µg/mL
GI50 [7]: > 100 µg/mL
GI50 [8]: 64.2 µg/mL (≈ 89.2 µM)
selectivity ratio [9]: > 3
selectivity ratio [10]: > 3
selectivity ratio [11]: > 3
selectivity ratio [12]: > 3
selectivity ratio [13]: < 2
selectivity ratio [14]: 2
selectivity ratio [15]: > 3
selectivity ratio [16]: > 3
selectivity ratio [17]: > 3
selectivity ratio [18]: > 3
selectivity ratio [19]: 2
selectivity ratio [20]: 2

C#CCn1c(SCCCn2cnc3sc4c(c3c2=O)CCCC4)nc(-c2cc(OC)c(OC)c(OC)c2)c(C#N)c1=O
MIC [1]: > 30 µg/mL
MIC [2]: > 30 µg/mL
MIC [3]: > 30 µg/mL
MIC [4]: > 30 µg/mL
GI50 [5]: > 100 µg/mL
GI50 [6]: > 100 µg/mL
GI50 [7]: > 100 µg/mL
GI50 [8]: 66.3 µg/mL (≈ 110 µM)
selectivity ratio [9]: > 3
selectivity ratio [10]: > 3
selectivity ratio [11]: > 3
selectivity ratio [12]: > 3
selectivity ratio [14]: 2
selectivity ratio [15]: > 3
selectivity ratio [16]: > 3
selectivity ratio [17]: > 3
selectivity ratio [18]: > 3
selectivity ratio [19]: 2
selectivity ratio [20]: 2

CC(=O)O[C@H]1C(=O)[C@@]2(C)[C@H]([C@H](OC(=O)c3ccccc3)[C@]3(O)C[C@H](OC(=O)[C@H](O)[C@@H](NC(=O)c4ccccc4)c4ccccc4)C(C)=C1C3(C)C)[C@]1(OC(C)=O)CO[C@@H]1C[C@@H]2O [PACLITAXEL]
GI50 [7]: 0.128 µg/mL (≈ 0.15 µM)

CO[C@H]1/C=C/O[C@@]2(C)Oc3c(C)c(O)c4c(O)c(c(/C=N/N5CCN(C)CC5)c(O)c4c3C2=O)NC(=O)/C(C)=C\C=C\[C@H](C)[C@H](O)[C@@H](C)[C@@H](O)[C@@H](C)[C@H](OC(C)=O)[C@@H]1C [RIFAMPIN]
MIC [1]: 0.75 µg/mL (≈ 0.911 µM)
MIC [2]: 0.51 µg/mL (≈ 0.62 µM)
MIC [3]: 0.48 µg/mL (≈ 0.583 µM)
MIC [4]: 0.41 µg/mL (≈ 0.498 µM)
GI50 [5]: 0.14 µg/mL (≈ 0.17 µM)
selectivity ratio [10]: 208
selectivity ratio [12]: 208
selectivity ratio [14]: 208
selectivity ratio [15]: 196
selectivity ratio [16]: 244
selectivity ratio [17]: 196
selectivity ratio [18]: 244
selectivity ratio [19]: 196
selectivity ratio [20]: 244
